Screening data (PubChem BioAssay)
In the library only some 2.9% were active in any assay of this set; here they are far more common.
M1 ag parental: counter-screen for M1 agonists: effect in parental CHO-K1 cells. Fluo-8 calcium fluorescence; scaled to maximal ATP response, vehicle zero. activation, % at 3 µM. 0.48% of 360,000 active; in the data active = activation above about 15%;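 also: untransfected CHO-K1 host cells lacking M1 receptor as counterscreen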
M1 PAM parental: counter-screen for M1 PAMs: effect in parental CHO-K1 cells | AID 602247 | 0.02% of 360,000 active | activation, % at 3 µM | ATP EC20, Fluo-8 calcium fluorescence; 0% at ATP EC20, 100% at ATP max;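 active = activation above the run cutoff, the mean activation of all test compounds plus 3 SD, cut at about 40% in these data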;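 also: peak over basal fluorescence ratio in a 140 s read after ATP addition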
CHO parental Ca: signal in parental CHO cells, OX1R antagonist counter-screen. parental CHO-K1, ATP-induced calcium, Fluo-8 fluorescence. inhibition, % at 5.6 µM. 0.63% of 330,000 active;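 active = inhibition above that plate's mean sample inhibition plus 3 SD, cut at about 26% in these data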
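Measured by: calcium-sensitive Fluo-8 fluorescence / Test system: CHO parental line / Controls: ATP-challenged DMSO wells low, unchallenged DMSO wells high / Measure: % inhibition / Compound: single nominal dose of 5.6 µM per compound / Replicates: single well per compound, no replicates / Reagent: ATP as calcium-mobilizing challenge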
CHO-K1 Ca antag: nonselective inhibitor or artifact in parental CHO-K1 cells. 0.6% of 360,000 active. inhibition, % at 3 µM. ATP-induced calcium, Fluo-8 fluorescence;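 active = inhibition above a per-plate cutoff, the plate's mean sample inhibition plus 3 SD, cut at about 24% in these data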
OX1R antag-1: OX1R (human) antagonism; O43613; OX1R-expressing cells, FRET antagonist read-out; inhibition, % at 6.6 µM; 1.8% of 330,000 active; AID 485270; in the data active = inhibition mostly above about 38%, no sharp cut-off; inactive = mostly below about 40%
Target sequence (O43613 whole entry, looked up): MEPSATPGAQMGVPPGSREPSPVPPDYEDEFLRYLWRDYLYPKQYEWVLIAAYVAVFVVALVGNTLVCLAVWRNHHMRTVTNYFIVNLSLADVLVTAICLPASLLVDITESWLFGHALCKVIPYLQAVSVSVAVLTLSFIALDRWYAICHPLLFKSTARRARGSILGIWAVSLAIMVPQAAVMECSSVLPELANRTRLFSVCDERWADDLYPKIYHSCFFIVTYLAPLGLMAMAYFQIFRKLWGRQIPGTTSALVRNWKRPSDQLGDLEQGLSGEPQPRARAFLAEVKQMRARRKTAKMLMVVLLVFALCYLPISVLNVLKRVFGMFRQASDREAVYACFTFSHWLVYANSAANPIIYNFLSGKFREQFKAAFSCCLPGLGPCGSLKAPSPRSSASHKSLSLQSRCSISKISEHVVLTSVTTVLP
OX1R antag-2: human HCRTR1 antagonism; inhibition, % at 5 µM; O43613; AID 434989; 0.43% of 330,000 active; CHO/OX1R cells, Fluo-8 calcium fluorescence, orexin A;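 active = inhibition above its plate's threshold, mean inhibition of all tested compounds on the plate plus 3 SD, cut at about 37% in these data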
Hits are given with their value; – = inactive; · = not tested or not shown.

SMILES | M1 ag parental | M1 PAM parental | CHO parental Ca | CHO-K1 Ca antag | OX1R antag-1 | OX1R antag-2
Cc1oc(-c2ccccc2F)nc1CS(=O)CC(=O)NC1CCCC1 (stereo not drawn) | – | – | – | – | – | –
CC(C)C[C@@H]1O[C@H](C(C)C)Cc2[nH][nH]c(=O)c21 | – | – | · | – | · | ·
O=C(Nc1ccc(C(F)(F)F)cc1)C1CCCN1S(=O)(=O)c1cccc2cccnc12 (stereo not drawn) | – | – | – | – | 36 | –
Cc1cccc(/C=N/NC(=O)c2cc(C3CC3)nc3ccccc23)n1 | – | – | – | 26 | 74 | –
O=C1C(=Cc2cccn2-c2ccccc2)C(=O)c2ccccc21 | 15 | – | – | – | – | –
O=C(OCC(=O)N1CCC(c2ccccc2)=N1)c1ccc([N+](=O)[O-])s1 | – | – | – | – | 61 | –
O=C(CN1CCN(Cc2ccccc2)CC1)Nc1cccc(C(F)(F)F)c1 | – | – | – | 26 | – | –
CCC1=NN2C(=N)/C(=C/c3cc(C)n(Cc4ccccc4)c3C)C(=O)N=C2S1 | 20.5 | – | 69.9 | – | – | 96.6
Cc1cc2c(cc1S(=O)(=O)N1CCN(c3cccc(C)c3C)CC1)OCCN2C | – | – | 57 | – | – | –
COc1ccc(CCN2CC(O)=C(c3nc4ccccc4c(=O)[nH]3)C2=N)cc1OC | – | – | – | 29.7 | – | –
O=C(O)c1ccccc1NC(=O)C1CCN(S(=O)(=O)c2cccc3nsnc23)CC1 | – | – | – | – | – | –
COc1ccc(NC(=O)c2cc3c(=O)n(C)c4ccccc4c3n2C)cc1Cl | – | – | – | – | – | –
COc1ccc(NC(=O)c2sccc2OS(=O)(=O)N(C)C)cc1 | – | – | – | – | – | –
Cc1ccc(NC(=O)c2cccc3cccnc23)cc1 | – | – | – | – | – | –
COC(=O)CSc1nnc(-c2ccncc2)o1 | – | – | – | – | – | –
Cc1ccnc(Sc2ncccc2[N+](=O)[O-])n1 | – | – | – | – | 59.5 | –
Cc1ccc(CNC(=O)c2ccc3c(c2)S(=O)(=O)c2ccccc2C3=O)o1 | – | – | – | – | – | –
CCCCN(C)CCNC(=O)C1CCN(S(=O)(=O)c2cccc3nsnc23)CC1 | – | – | – | – | 49 | –
COCCSc1ccccc1C(=O)NCc1cccnc1 | – | – | – | – | – | –
O=C(COC(=O)c1cccc(S(=O)(=O)Nc2ccc(F)cc2)c1)NCCN1C(=O)CSC1=O | – | – | – | – | – | –
Cc1cccc(OCc2nnc(SCC(=O)N(C(C)C)C(C)C)n2Cc2ccco2)c1C | – | – | – | – | 36 | –
CC1CCc2cc(F)ccc2N1C(=O)CCl (stereo not drawn) | – | – | · | – | · | ·
O=C1CCCC2=C1C(c1cccs1)n1nc(SCc3ccccc3F)nc1N2 (stereo not drawn) | – | – | – | – | – | –
COC(=O)N/N=C/c1cccs1 | – | – | – | – | – | –
CC(C)(C)c1ccc(S(=O)(=O)NC(=O)C2(C)CCN2C(=O)C2CC2)cc1 (stereo not drawn) | – | – | · | – | · | ·
SMILES | M1 ag parental | M1 PAM parental | CHO parental Ca | CHO-K1 Ca antag | OX1R antag-1 | OX1R antag-2
CCCCN(C=O)c1c(CC)nc2c(OCc3ccc(Cl)cc3Cl)cccn12 | – | – | · | – | · | ·
Cc1ccc(S(=O)(=O)N2CCCC(C(=O)NCCc3ccc4c(c3)OCO4)C2)cc1 (stereo not drawn) | – | – | – | 24 | – | –
C[C@@H]1CN(Cc2nc(-c3cnccn3)no2)C[C@H](C)O1 | 24.1 | – | – | – | – | –
Cc1cc(/C=N/n2cnnc2)c(C)n1-c1ccc(OCc2ccc(Cl)cc2Cl)cc1 | – | – | 45 | 43 | – | 53
Cc1ccc(S(=O)(=O)N2CCN(c3ccnc4cc(Cl)ccc34)CC2)cc1 | – | – | 56.4 | – | – | 53.3
CCCCn1c(SCC(=O)Nc2cc(NC(=O)c3ccco3)ccc2C)nc2ccccc2c1=O | – | – | – | – | 41.1 | –
O=C(Nc1ccccn1)C1CCCN1S(=O)(=O)c1ccc(Cl)cc1 (stereo not drawn) | – | – | – | – | – | –
O=C(Nc1ccccc1Br)C1CCCN1S(=O)(=O)c1cccc2nsnc12 (stereo not drawn) | – | – | – | – | 56.3 | –
CN1/C(=C\C(=O)CSc2ncn[nH]2)C(C)(C)c2ccccc21 | – | – | – | 26 | – | –
COc1ccc(C(=O)c2ccc(N(C)C)cc2)c2ccccc12 | – | – | 32.8 | – | – | 58.2
CCN1C(=O)/C(=C/C=C2/SCCN2C)SC1=S | – | – | – | – | – | –
Cc1ccc([N+](=O)[O-])cc1NC(=O)C(Sc1ccccc1)c1ccccc1 (stereo not drawn) | – | – | – | – | – | –
Cc1cc(/C=C2\C(=N)N3N=C(c4ccco4)SC3=NC2=O)c(C)n1Cc1ccccc1 | – | – | 41 | – | – | 104
O=C(COC(=O)c1ccc([N+](=O)[O-])s1)Nc1ccc(F)cc1 | – | – | – | – | 42 | –
O=C1C[C@H](NC(=O)OCc2ccccc2)CO1 | – | – | – | – | – | –
O=[N+]([O-])c1cc(C(F)(F)F)ccc1Sc1nccn1Cc1ccccc1 | – | – | – | – | – | –
Cc1cc(C)cc(N(C(=O)Cc2cccs2)C(C(=O)NC2CCCCC2)c2ccccn2)c1 (stereo not drawn) | – | – | – | – | 65 | –
C=CCCCN(Cc1ccccc1)S(=O)(=O)c1ccccc1Br | – | – | 44 | – | – | –
CCOC(=O)CSc1ccc2nnc(-c3cccnc3)n2n1 | – | – | – | – | – | –
COc1ccc(NC(=O)Nc2ccc3c(c2)CCC3)cc1 | – | – | – | – | – | –
COc1ccc(NC(=O)c2cc([N+](=O)[O-])ccc2N2CCCC2)cc1S(N)(=O)=O | – | – | · | – | · | ·
CCOC(=O)CNC(=O)CSc1nc(Cc2ccccc2)nc2ccccc12 | – | – | – | – | – | –
CCOc1cc(C(=S)N2CCCC2)ccc1OCC(=O)Nc1c(C)cc(C)cc1C | – | – | – | – | 66 | –
Cc1nc2n(n1)C(O)c1cc([N+](=O)[O-])ccc1S2 (stereo not drawn) | · | · | – | · | 92.5 | –
CN(C)/C=C1\C=C2C(=O)c3ccccc3N2C1=O | 165.3 | – | 50.2 | 40.8 | – | 46.5
O=C(CSc1ccc2ccccc2c1)NC1CCCc2ccccc21 (stereo not drawn) | – | – | – | – | 71 | –
CC1CC(C)CN(C(=O)COC(=O)c2cc([N+](=O)[O-])ccc2N2CCOCC2)C1 (stereo not drawn) | – | – | – | – | 53 | –
